Screening results from PubChem BioAssay.
Sampled rows, rich in hits. Any-hit rate of the full collection: about 1.5%.
NR2E3 ag-1 = activates human NR2E3 receptor; CHO-S Gal4-NCOR/VP16-NR2E3 two-hybrid, luciferase; inhibition of corepressor binding, % at 3.98 µM; 360,000 tested, 0.35% active;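 active = inhibition above the mean of all tested compounds plus 3 SD, cut at about 70% in these data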;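 also: 0% = DMSO with NR2E3 transfected cells and 100% = cells lacking NR2E3 construct; higher means lower luciferase signal from less NR2E3 corepressor binding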
Target sequence (Q9Y5X4 whole entry, looked up, the tested form may be a part): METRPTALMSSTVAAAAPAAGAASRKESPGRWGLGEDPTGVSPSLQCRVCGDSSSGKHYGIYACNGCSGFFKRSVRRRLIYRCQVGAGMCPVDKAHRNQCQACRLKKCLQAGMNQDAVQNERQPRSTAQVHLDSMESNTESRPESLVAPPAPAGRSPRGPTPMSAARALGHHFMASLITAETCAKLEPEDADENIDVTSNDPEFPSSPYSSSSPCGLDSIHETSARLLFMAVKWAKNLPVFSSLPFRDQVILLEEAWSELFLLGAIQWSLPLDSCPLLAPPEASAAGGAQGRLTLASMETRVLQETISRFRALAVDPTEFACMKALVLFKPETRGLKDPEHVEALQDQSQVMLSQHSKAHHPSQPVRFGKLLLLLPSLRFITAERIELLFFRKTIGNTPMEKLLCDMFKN
PG9 binder = small molecules binding HIV-1 gp120 antibody PG9; inhibition, % at 6.7 µM; 360,000 tested, 0.43% active; AID 624416; TR-FRET gp120-PG9 antibody binding; in the data active = inhibition above about 8.5%
NR2E3 ag-2 = NR2E3 (human) agonism. Q9Y5X4. GST-NR2E3/biotin-RetCOR TR-FRET, 1536-well. inhibition of corepressor binding, % at 4.78 µM. 320,000 tested, 0.12% active;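 active = percent inhibition above the cutoff of mean plus 3 SD of all tested compounds, set per screening campaign, cut at about 20% in these data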;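 also: 0% = DMSO wells and 100% = biotin wells as full block of FRET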
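Material – GST-tagged NR2E3 plus biotinylated RetCOR corepressor · Quantity – NR2E3 fusion 1.35 nM · Times – 5 h incubation at 4 °C · Medium – pH 7.5 Tris-based buffer · Technique – TR-FRET, Eu(K)-anti-GST donor, streptavidin-D2 acceptor, ex 340, em 617/671 nm · Benchmarks – high control biotin, low control 0.6% DMSO · Format – 1536-well plates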
NR1D1 modulator = modulates human Rev-erb alpha binding to DNA | P20393 | Rev-erbα–FITC-DNA binding, fluorescence polarization, 90 min | activity, % at 10 µM | 370,000 tested, 0.79% active;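 active = activity above about 14%, limit read from the data; passing the limit was not always enough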;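 also: 0% = DMSO wells with 35 nM protein and 100% = DMSO wells with 750 nM protein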
NR2E3 ag conf = confirmation of human NR2E3 agonists | 2,300 tested, 51% active | inhibition, % at 3.98 µM | CHO-S mammalian two-hybrid NR2E3-NCOR, luciferase luminescence | shares compounds with NR2E3 ag-1 | AID 624378;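 active = average inhibition above a cutoff equal to the mean inhibition of all tested compounds plus one SD, cut at about 70% in these data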;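 also: 0% = DMSO in NR2E3 cells and 100% = DMSO in cells lacking NR2E3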
GAL4-VP16 luc = GAL4-VP16 reporter inhibition in NR2E3 agonist counterscreen. shares compounds with NR2E3 ag-1. CHO-S GAL4-VP16 luciferase reporter, luminescence. inhibition, % at 3.98 µM. 2,300 tested, 29% active. AID 624379;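 active = mean inhibition above a cutoff equal to the average over all tested compounds plus one standard deviation, cut at about 70% in these data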;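 also: luciferase from a UAS reporter driven by GAL4-VP16 transactivation; 0% = DMSO with VP16-transfected cells and 100% = DMSO with cells lacking VP16; higher means less reporter light so more repression of VP16 activity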
An asterisk follows results filed as active; / = no result shown.

SMILES	NR2E3 ag-1	PG9 binder	NR2E3 ag-2	NR1D1 modulator	NR2E3 ag conf	GAL4-VP16 luc
CCOC(=O)c1c2c(n(-c3ccc(OC)cc3)c1C)C(=O)C(=O)c1ccccc1-2	62.5	/	/	/	29.7	-15.6
COCCC1CCCCN1C(=O)c1cc(COc2ccc(-n3cncn3)cc2)on1 (stereo not given)	104.7*	-2.1	16.5	2.1	94.6*	78.9*
COC(=O)Nc1nc(C)c(C(=O)c2ccccc2)s1	-63.8	1.5	0.3	2.6	/	/
COc1ccc(-c2csc3nc[nH]c(=O)c23)cc1OC	10.1	-0.6	-0.9	-0.4	/	/
Cc1cccc(-c2cccc3c4c([nH]c23)[C@@H]2C[C@H](N(C)C(=O)NC3CCCCC3)[C@H]([C@H](C)O)C(=O)N2CC4)c1	/	/	/	-4.9	/	/
CC(COc1ccc(C#N)c(F)c1)CN1CCC(C(O)(c2ccccc2)c2ccccc2)CC1 (stereo not given)	/	/	/	6.8	/	/
COc1ccc(-c2nc(C#N)c(N3CCN(c4ccccc4)CC3)o2)cc1	-9.3	-1.2	4.7	2.5	/	/
CCCCOc1ccc(-c2c(C#N)c(N)nc(SCC(N)=O)c2C#N)cc1	6.2	-2.4	5.6	-1.9	/	/
O=C(CS(=O)Cc1ccco1)NC/C=C\COc1cc(CN2CCCCC2)ccn1 (stereo not given)	/	/	/	-4.5	/	/
Cc1ccc2cc(CN(C)S(C)(=O)=O)c(=O)[nH]c2c1	-6.8	1.2	-8.2	-5.8	/	/
NC(=O)c1nnn(Cc2cc(Cl)c(C(=O)c3ccc(Cl)cc3)c(Cl)c2)c1N	91.5*	-2.4	/	2.8	96.0*	82.3*
Cc1ccc(NS(=O)(=O)c2ccc(NC(=O)C3CC3)cc2)c(C)c1	63.8	-0.9	1.6	-4.7	30.9	30.3
CCc1ccccc1Nc1nn2c(=O)c3ccc(C(=O)NCc4ccccn4)cc3nc2s1	70.7*	2.5	2.5	9.5	76.3*	33.8
CCOC(=O)C1=C(C(C)=O)C(c2cccnc2)C(C#N)=C(N)O1 (stereo not given)	-4.5	-1.2	-5.8	-8.4	/	/
COc1cccc(-c2nnc3n2N=C(C(C)(C)C)CS3)c1	68.8	0.4	3.2	-1.7	29.5	50.8
Cc1ccccc1C(=O)N1CCN(c2ccc(NC(=S)NC(=O)c3cccs3)cc2)CC1	61.9	0.6	6.2	-1.8	63.4	35.0
N#Cc1cccc(NC(=O)OC2CC3CC2[C@H]2CCCCN2C3)c1 (stereo not given in full)	/	/	/	-4.2	/	/
NC(=S)N/N=C\c1c(OCc2ccccc2Cl)ccc2ccccc12	93.9*	-0.6	2.4	-5.8	-16.2	-3.3
Cc1ccc(C)c(NC(=O)Cn2nnc(-c3ccncc3)n2)c1	/	/	/	7.1	/	/
Cc1nc2ccc(NS(=O)(=O)c3ccc(C)c(C)c3)cc2s1	81.3*	-0.1	1.8	-1.8	95.9*	80.1*
COc1ccc(NS(=O)(=O)c2ccc(C(=O)N3CCN(c4ccc(F)cc4)CC3)cc2)cc1	75.2*	0.0	/	5.5	73.8*	64.5
CC(C)CNC(=O)OCc1cn(Cc2ccccc2C(F)(F)F)nn1	/	/	/	4.8	/	/
O=C(O)CC1(CC(=O)Nc2cc(C(F)(F)F)cc(C(F)(F)F)c2)CCCCC1	57.9	0.0	-0.6	-5.4	88.2*	45.1
O=C(O)CCC(=O)Nc1ccc(N=Nc2ccccc2)cc1	-7.6	/	/	/	/	/
CC(=O)c1c(C)[nH]c(C(=O)OCC(=O)NCCC2=CCCCC2)c1C	16.8	-0.5	-0.5	-0.3	/	/
SMILES	NR2E3 ag-1	PG9 binder	NR2E3 ag-2	NR1D1 modulator	NR2E3 ag conf	GAL4-VP16 luc
COc1cc(NC(C(=O)Nc2cccc(C(C)=O)c2)c2ccccc2)cc(OC)c1OC (stereo not given)	49.0	-2.7	-2.2	4.8	-21.4	0.3
c1ccc(CSc2nnc(NC3CCCCC3)s2)cc1	-104.3	-0.3	/	5.2	/	/
COc1ccc(-n2c(SCC(=O)Nc3ccccc3-c3ccccc3)nnc2-c2ccco2)cc1	/	/	/	6.0	/	/
c1ccc(-c2nnc3n2N=C(c2ccc4ccccc4c2)CS3)cc1	/	/	/	6.2	/	/
CCOC(=O)[C@]12CCCCC/C=C\1N(CCc1ccc(Cl)cc1)C(=O)[C@H]2CC(=O)N1CCOCC1	/	/	/	-2.0	/	/
CCn1c(-c2ccccc2)c[nH]c1=S	12.0	-0.2	4.5	11.2	/	/
COc1ccccc1NS(=O)(=O)c1ccc(-c2cnc(C3CC3)o2)cc1	38.5	0.1	-2.2	3.5	/	/
CCCCc1c(-c2ccccc2OC)ncn1CCc1ccccc1OC	27.9	-0.5	/	9.5	/	/
COc1ccc(NS(=O)(=O)c2cccc(NC(=O)c3ccc(Cl)nc3)c2)cc1	82.6*	1.1	5.3	-3.5	83.9*	77.8*
COC(=O)c1cc(-c2cccc([N+](=O)[O-])c2)c2c(=O)[nH]c(=O)n(C)c2n1	22.3	-2.1	2.4	-3.5	/	/
Cc1ccc(C(=O)Nc2cccnc2N2CCN(C)CC2)cc1	-4.5	-0.8	-6.2	-3.2	/	/
Cc1ccc(-n2ncc3c(SCc4cccnc4)ncnc32)c(C)c1	54.3	1.4	/	1.4	81.0*	62.6
CCc1c(C)nc(SC/C=C/c2ccccc2)[nH]c1=O	83.4*	/	-1.5	/	41.4	43.4
Fc1ccc2cc(C3=CCCCC3)ncc2c1	/	-1.4	/	-3.0	/	/
O=C(Cc1ccccc1)NNc1ccc2ccccc2c1	49.7	-1.2	-2.4	2.8	52.6	5.1
Cc1[nH]c2ccccc2c1CC#N	-15.0	-0.9	0.5	-10.0	/	/
O=S1(=O)c2ccc(N3CCN(Cc4ccccc4F)CC3)cc2Oc2ccccc2CN1Cc1cn(Cc2ccccc2C(F)(F)F)nn1	/	/	/	3.3	/	/
COC(=O)Cc1ccc(NC(=O)c2ccc(C(C)(C)C)cc2)cc1	56.0	1.4	0.2	1.4	57.7	48.8
O=C(Nc1ccc(-c2nc3ccccc3o2)cc1)c1ccc2c(c1)OCO2	-34.7	2.4	5.1	-0.2	/	/
COC(=O)[C@]12C[C@H](CC(=O)N3CCN(C(=O)c4ccco4)CC3)C(=O)N(CCc3ccc(OC)c(OC)c3)C1=C[C@H](C(C)C)O[C@@H]2C1CC1	/	/	/	-6.8	/	/
Cn1c(/C=C/c2ccccc2[N+](=O)[O-])nc2ccccc2c1=O	-18.3	0.7	/	5.0	/	/
CS(=O)(=O)N1CCc2cc(S(=O)(=O)Nc3ccc4oc5c(c4c3)CCCC5)ccc21	62.1	-0.7	-0.3	8.3	78.7*	67.5
O=C(Nc1cccc(S(=O)(=O)Nc2ccc(Cl)cc2)c1)c1ccc(Cl)nc1	73.6*	1.6	6.6	7.0	58.9	76.2*
COc1ccc(NS(=O)(=O)c2cccc(C(=O)OCC(=O)N3CCN(c4ccc(OC)cc4)CC3)c2)cc1	63.4	-1.2	1.8	-2.6	28.0	50.3
N#Cc1c(N)nc(-c2ccccc2)nc1-c1ccccc1	1.8	1.9	1.6	3.8	/	/
Cc1ccc(NC(=O)c2cncc(Br)c2)cc1S(=O)(=O)N(C)C	-23.6	-1.2	0.2	-3.6	/	/
